One block for each compound: values may come before it. Activity calls are given as the source filed them. The rule behind the calls is not given here.
What was measured:
[1] = test system: MCF7; assay: Inhibition of HSP70 in human MCF7 cells assessed as reduction of Akt1 level at 0.6 to 10 uM after 24 hrs by Western blot analysis; assay type: cell-based
Outline: (§1)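 MCF7 or MDA-MB-231 cells treated for 24 h across a range of concentrations. Lysates probed by Western blot for the Hsp70 clients p53, Akt1 and Raf1, alongside Hsp70 and Hsp90. Blots are representative of experiments run in triplicate.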

[2] = test system: MDA-MB-231; assay: Upregulation of Hsp70 protein expression in human MDA-MB-231 cells at 0.6 to 10 uM after 24 hrs by Western blot analysis; assay type: functional, cell-based
Outline: (§2)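 MCF7 and MDA-MB-231 cells treated for 24 h across a range of concentrations. Lysates Western blotted for p53, Akt1, Raf1, Hsp70 and Hsp90. Representative of triplicate experiments.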

[3] = test system: MDA-MB-231; assay: Cytotoxicity against human MDA-MB-231 cells assessed as growth inhibition after 72 hrs by MTT assay; assay type: functional, cell-based; conditions: MDA-MB-231, 72 h
Outline: (§3)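 Antiproliferative activity measured by MTT assay. EC50 is the average of triplicate experiments, with error as SEM.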

[4] = test system: MCF7; assay: Inhibition of HSP70 in human MCF7 cells assessed as induction of […] p53 level at 5 to 10 uM after 24 hrs by Western blot analysis; assay type: cell-based; outline: as §2
[5] = Selectivity ratio of EC50 for C57BL/6 mouse MEF to EC50 for human MCF-7 cells; assay type: ADME, cell-based; conditions: C57BL/6, mouse and human, mouse embryonic fibroblasts (MEF) versus MCF-7 cells; read-out: Ratio EC50
Outline: (§4)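 Antiproliferative EC50 values measured by MTT assay in mouse embryonic fibroblasts and in the breast cancer line (MCF7 or MDA-MB-231), averaged over triplicate experiments, error SEM. Selectivity taken as the ratio of fibroblast EC50 to cancer-cell EC50.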

[6] = test system: MCF7; assay: Upregulation of Hsp70 protein expression in human MCF7 cells at 0.6 to 10 uM after 24 hrs by Western blot analysis; assay type: functional, cell-based; outline: as §2
[7] = Selectivity ratio of EC50 for C57BL/6 mouse MEF to EC50 for human MDA-MB-231 cells; assay type: ADME; conditions: C57BL/6, mouse and human, mouse embryonic fibroblasts (MEF) versus MDA-MB-231 cells; outline: as §4
[8] = test system: MDA-MB-231; assay: Inhibition of HSP70 in human MDA-MB-231 cells assessed as reduction of Raf level at 0.6 to 10 uM after 24 hrs by Western blot analysis; assay type: cell-based; outline: as §1
[9] = test system: MCF7; assay: Cytotoxicity against human MCF7 cells assessed as growth inhibition after 72 hrs by MTT assay; assay type: functional, cell-based; conditions: MCF7, 72 h; outline: as §3
[10] = test system: MCF7; assay: Upregulation of Hsp90 protein expression in human MCF7 cells at 0.6 to 10 uM after 24 hrs by Western blot analysis; assay type: functional, cell-based; outline: as §2
[11] = test system: MDA-MB-231; assay: Inhibition of HSP70 in human MDA-MB-231 cells assessed as reduction of Akt1 level at 0.6 to 10 uM after 24 hrs by Western blot analysis; assay type: cell-based; outline: as §1
[12] = Half life in mouse liver microsomes at 1 uM incubated for 15 mins prior to beta-NADPH addition by LC-MS/MS analysis; assay type: ADME, Microsome; conditions: for t1/2: microsomes, 0.25 h, 1 µM
Outline: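 Compounds at 1 μM incubated with mouse liver microsomes. Degradation followed by LC–MS and reported as half-life.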

[13] = test system: MEF; assay: Cytotoxicity against C57BL/6 mouse MEF assessed as growth inhibition after 72 hrs by MTT assay; assay type: cell-based; conditions: C57BL/6, MEF; outline: as §3
[14] = test system: MCF7; assay: Inhibition of HSP70 in human MCF7 cells assessed as reduction of Raf level at 0.6 to 10 uM after 24 hrs by Western blot analysis; assay type: cell-based; outline: as §1
[15] = test system: MDA-MB-231; assay: Upregulation of Hsp90 protein expression in human MDA-MB-231 cells at 0.6 to 10 uM after 24 hrs by Western blot analysis; assay type: functional, cell-based; outline: as §2
[16] = Drug metabolism in mouse liver microsomes assessed as compound life time; assay type: ADME, Microsome
Outline: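 Compounds at 1 μM incubated with liver microsomes from C57BL/6 mice; disappearance of parent compound followed by LC–MS and reported as microsomal lifetime (t1/2, min).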

[17] = test system: MCF7; assay: Induction of autophagic flux in human MCF7 cells assessed as decrease in p62 monomer level at 5 to 10 uM after 24 hrs; assay type: functional, cell-based
[18] = test system: MCF7; assay: Induction of autophagic flux in human MCF7 cells assessed as increase in p62 oligomerization at 5 to 10 uM after 24 hrs; assay type: functional, cell-based
[19] = test system: MDA-MB-231; assay: Induction of apoptosis in human MDA-MB-231 cells assessed as PARP cleavage at 10 uM after 48 hrs; assay type: functional, cell-based
Outline: (§5)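 MDA-MB-231 cells treated for 48 h. Cleavage of caspase 3 and PARP detected by Western blot. Representative of duplicate experiments.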

[20] = Binding affinity to [1H-15N]-DnaK (1 to 388) nucleotide binding domain (unknown origin) at 200 uM by NMR analysis
[21] = test system: MDA-MB-231; assay: Induction of autophagic flux in human MDA-MB-231 cells assessed as increase in p62 oligomerization at 5 to 10 uM after 24 hrs; assay type: functional, cell-based
[22] = test system: MDA-MB-231; assay: Induction of autophagic flux in human MDA-MB-231 cells assessed as decrease in p62 monomer level at 5 to 10 uM after 24 hrs; assay type: functional, cell-based
[23] = test system: MDA-MB-231; assay: Induction of apoptosis in human MDA-MB-231 cells assessed as caspase-3 cleavage at 10 uM after 48 hrs; assay type: functional, cell-based; outline: as §5
[24] = molecular target: Heat shock cognate 71 kDa protein (Homo sapiens, UniProt P11142); assay: Binding affinity to human HSC70 after 3 hrs by ELISA
Heat shock cognate 71 kDa protein, sequence (P11142 whole entry): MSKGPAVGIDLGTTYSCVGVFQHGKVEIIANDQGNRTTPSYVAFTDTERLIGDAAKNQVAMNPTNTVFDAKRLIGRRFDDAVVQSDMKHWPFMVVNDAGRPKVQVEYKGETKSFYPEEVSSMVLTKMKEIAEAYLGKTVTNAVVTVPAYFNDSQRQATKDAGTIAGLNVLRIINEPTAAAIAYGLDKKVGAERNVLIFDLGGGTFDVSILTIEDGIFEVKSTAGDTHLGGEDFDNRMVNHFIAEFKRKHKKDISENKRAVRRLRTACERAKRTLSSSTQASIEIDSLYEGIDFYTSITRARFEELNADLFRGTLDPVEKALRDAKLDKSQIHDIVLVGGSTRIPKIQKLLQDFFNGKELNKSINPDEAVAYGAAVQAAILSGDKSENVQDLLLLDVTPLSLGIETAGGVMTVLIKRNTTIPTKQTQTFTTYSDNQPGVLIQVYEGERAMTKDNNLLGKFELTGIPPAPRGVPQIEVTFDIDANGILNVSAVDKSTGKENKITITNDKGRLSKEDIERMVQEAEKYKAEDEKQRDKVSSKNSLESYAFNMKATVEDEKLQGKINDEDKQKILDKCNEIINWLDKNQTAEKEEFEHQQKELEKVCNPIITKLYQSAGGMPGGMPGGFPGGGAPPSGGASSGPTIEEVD

Compound: CCn1c(=O)/c(=C2\Sc3cccc(F)c3N2C)s/c1=C\c1scc[n+]1Cc1ccccc1.[Cl-]
inhibition [1]: 25%
Activity [2]: inactive
EC50 [3]: 400 nM
inhibition [4]: Active
selectivity ratio [5]: 8
Activity [6]: inactive
selectivity ratio [7]: 21
inhibition [8]: 25%
EC50 [9]: 1000 nM
Activity [10]: inactive
inhibition [11]: 25%
t1/2 [12]: ND(Insoluble)
EC50 [13]: 8300 nM
inhibition [14]: 25%
Activity [15]: inactive

Compound: CCn1c(=O)/c(=C2\Sc3ccccc3N2C)s/c1=C\c1cccc[n+]1CC.[Cl-]
EC50 [3]: 1400 nM
Time [16]: 4.4 min
EC50 [9]: 2200 nM
half-life at 1 µM ([12]; liver microsomes): < 5 min
EC50 [13]: > 50000 nM

Compound: CCn1c(=O)/c(=C2\Sc3cc(Cl)ccc3N2C)s/c1=C\c1scc[n+]1Cc1ccccc1.[Cl-]
EC50 [3]: 400 nM
Activity [17]: Active
Activity [18]: Active
EC50 [9]: 700 nM
Activity [19]: Active
t1/2 [12]: 37 min
EC50 [13]: 24000 nM
Activity [20]: Active
Activity [21]: Active
Activity [22]: Active
Activity [23]: Active

Kd [24]: 1500 nM
Compound: CCn1c(=O)/c(=C2\Sc3cc(F)ccc3N2C)s/c1=C\c1cccc[n+]1CCCCCCNC(=O)CCCC[C@@H]1SC[C@@H]2NC(=O)N[C@@H]21

Kd [24]: 2300 nM
Compound: CCn1c(=O)/c(=C2\Sc3ccc(F)cc3N2C)s/c1=C\c1cccc[n+]1CCCCCCNC(=O)CCCC[C@@H]1SC[C@@H]2NC(=O)N[C@@H]21
